Assay results published in ChEMBL document CHEMBL1148681, “Synthesis and evaluation of (2-phenethyl-2H-1,2,3-triazol-4-yl)(phenyl)methanones as Kv1.5 channel blockers for the treatment of atrial fibrillation” (Bioorg Med Chem Lett, 2006).
pIC50: −log10 of the molar value. Activity calls are given as the source filed them. The calls are words filed in the database; no cut-off is given here.

Assays:
[1] = biological target: T1, Potassium voltage-gated channel subfamily A member 5 (Homo sapiens, UniProt P22460); experiment: Blockade of Kv1.5 channel expressed in LTK cells at 1 uM by patch clamp method; format: functional, cell-based
How it was run: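 Whole-cell patch clamp on Ltk- cells overexpressing Kv1.5, cultured 24–72 h and induced with dexamethasone for 24 h. Pipette solution was KCl/K2ATP/K4BAPTA/MgCl2/Hepes at pH 7.2; bath was NaCl/KCl/CaCl2/MgCl2/Hepes/glucose at pH 7.4. Cells were held at −70 mV and stepped to +60 mV for 1 s at 0.2 Hz. Current at pulse end was compared to control at 1 uM inhibitor.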

[2] = test system: Sus scrofa; experiment: Increase in atrial effective refractory period in pig at 30 mg/kg after 15 mins; format: functional, Cardiac atrium
[3] = biological target: Voltage-gated inwardly rectifying potassium channel KCNH2 (Homo sapiens, UniProt Q12809); experiment: Inhibition of hERG; format: toxicity
[4] = test system: Sus scrofa; experiment: Effect on ventricular effective refractory period in pig at 30 mg/kg after 15 mins; format: functional, organism-based; design: dose 30 mg/kg; settings: Cardiac ventricle
[5] = biological target: T1, Potassium voltage-gated channel subfamily A member 5; experiment: Blockade of Kv1.5 channel expressed in LTK cells by patch clamp method; format: functional, cell-based
How it was run: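 Dexamethasone-induced (24 h) Ltk- cells expressing Kv1.5 were recorded by series-resistance-compensated whole-cell patch clamp, with 1 s steps from −70 to +60 mV at 0.2 Hz (pH 7.2 pipette, pH 7.4 bath). After control currents stabilized, inhibitor was perfused at rising concentrations, each to maximal block. IC50 was obtained by nonlinear regression.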

[6] = biological target: Potassium voltage-gated channel subfamily A member 3 (Homo sapiens) (UniProt P22001); experiment: Inhibition of Kv1.3 channel
[7] = biological target: Voltage-gated L-type calcium channel (Homo sapiens, UniProt Q13936+Q13698+Q01668+O60840); experiment: Inhibition of L type calcium channel; format: protein assay

T1 sequence (P22460 whole entry): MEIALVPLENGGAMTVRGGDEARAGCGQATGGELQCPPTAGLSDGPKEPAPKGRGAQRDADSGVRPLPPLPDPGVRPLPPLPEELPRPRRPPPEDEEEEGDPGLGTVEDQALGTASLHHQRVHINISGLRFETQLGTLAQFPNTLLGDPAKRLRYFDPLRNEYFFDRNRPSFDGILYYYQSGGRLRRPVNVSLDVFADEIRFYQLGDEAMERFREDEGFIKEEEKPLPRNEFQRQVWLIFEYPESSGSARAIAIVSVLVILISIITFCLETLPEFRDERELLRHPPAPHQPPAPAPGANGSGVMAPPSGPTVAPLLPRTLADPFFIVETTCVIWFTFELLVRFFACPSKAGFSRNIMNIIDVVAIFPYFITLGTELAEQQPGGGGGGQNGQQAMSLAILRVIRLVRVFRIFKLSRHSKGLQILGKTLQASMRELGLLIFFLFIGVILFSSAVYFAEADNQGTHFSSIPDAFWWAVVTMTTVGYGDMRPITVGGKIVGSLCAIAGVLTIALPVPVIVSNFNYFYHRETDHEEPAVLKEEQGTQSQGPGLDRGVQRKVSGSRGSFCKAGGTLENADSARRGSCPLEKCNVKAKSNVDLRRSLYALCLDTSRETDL
Sequence of Potassium voltage-gated channel subfamily A member 3 (Homo sapiens) (P22001 whole entry): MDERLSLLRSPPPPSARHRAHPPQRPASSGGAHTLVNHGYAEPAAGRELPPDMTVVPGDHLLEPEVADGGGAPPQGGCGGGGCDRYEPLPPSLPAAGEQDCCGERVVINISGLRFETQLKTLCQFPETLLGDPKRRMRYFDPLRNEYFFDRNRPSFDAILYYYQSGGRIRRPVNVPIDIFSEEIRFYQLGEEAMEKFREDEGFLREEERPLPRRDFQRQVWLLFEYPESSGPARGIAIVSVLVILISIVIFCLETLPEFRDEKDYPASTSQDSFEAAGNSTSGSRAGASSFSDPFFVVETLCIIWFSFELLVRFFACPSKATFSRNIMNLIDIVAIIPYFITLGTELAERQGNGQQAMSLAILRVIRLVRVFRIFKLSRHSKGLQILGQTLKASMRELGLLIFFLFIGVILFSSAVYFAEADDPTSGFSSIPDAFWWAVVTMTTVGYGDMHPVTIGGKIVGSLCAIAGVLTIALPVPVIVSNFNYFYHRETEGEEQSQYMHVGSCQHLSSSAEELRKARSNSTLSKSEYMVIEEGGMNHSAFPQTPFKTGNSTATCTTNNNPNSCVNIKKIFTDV
Sequence of Voltage-gated inwardly rectifying potassium channel KCNH2 (Q12809 whole entry): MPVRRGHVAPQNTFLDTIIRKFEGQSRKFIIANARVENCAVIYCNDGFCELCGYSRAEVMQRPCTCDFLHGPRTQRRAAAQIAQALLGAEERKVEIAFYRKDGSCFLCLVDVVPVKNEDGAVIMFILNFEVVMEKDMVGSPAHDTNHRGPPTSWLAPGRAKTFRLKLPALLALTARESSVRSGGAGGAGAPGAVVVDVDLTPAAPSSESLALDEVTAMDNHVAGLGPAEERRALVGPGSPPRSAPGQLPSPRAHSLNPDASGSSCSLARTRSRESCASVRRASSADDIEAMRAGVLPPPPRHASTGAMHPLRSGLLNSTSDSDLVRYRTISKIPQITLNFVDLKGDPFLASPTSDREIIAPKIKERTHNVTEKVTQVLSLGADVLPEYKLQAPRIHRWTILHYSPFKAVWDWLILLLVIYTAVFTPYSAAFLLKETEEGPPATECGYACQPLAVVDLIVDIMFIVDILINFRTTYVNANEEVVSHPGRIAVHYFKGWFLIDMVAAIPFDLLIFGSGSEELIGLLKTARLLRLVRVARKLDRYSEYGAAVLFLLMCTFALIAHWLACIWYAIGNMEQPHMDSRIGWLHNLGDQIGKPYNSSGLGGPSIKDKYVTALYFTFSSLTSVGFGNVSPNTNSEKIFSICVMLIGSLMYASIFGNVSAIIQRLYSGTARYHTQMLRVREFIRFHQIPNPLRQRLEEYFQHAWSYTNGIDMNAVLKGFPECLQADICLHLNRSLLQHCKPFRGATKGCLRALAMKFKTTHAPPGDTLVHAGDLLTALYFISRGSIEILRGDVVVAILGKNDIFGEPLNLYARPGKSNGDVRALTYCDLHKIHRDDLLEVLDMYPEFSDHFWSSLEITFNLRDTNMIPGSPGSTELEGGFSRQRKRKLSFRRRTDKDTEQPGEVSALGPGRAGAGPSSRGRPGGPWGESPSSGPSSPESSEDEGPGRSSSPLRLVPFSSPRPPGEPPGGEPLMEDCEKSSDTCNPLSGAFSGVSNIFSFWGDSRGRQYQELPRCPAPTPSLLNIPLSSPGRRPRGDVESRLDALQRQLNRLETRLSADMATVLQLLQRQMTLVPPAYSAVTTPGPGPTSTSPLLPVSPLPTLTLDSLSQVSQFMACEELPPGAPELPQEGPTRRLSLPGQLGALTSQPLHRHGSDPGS

Structure (SMILES)	Activity [1] [%]	also measured
COc1ccc(CCn2ncc(C(=O)c3ccc(N(C)C)cc3)n2)cc1	99	–
COc1ccc(CCn2ncc(C(=O)c3ccc(C)c(C)c3)n2)cc1	90	Activity [2]: 12%; Activity [3]: > 50 µM; Activity [4]: inactive; pIC50 [5]: 6.53; Activity [6]: 10.1 µM; Activity [7]: 26 µM
COc1ccc(CCn2ncc(C(=O)c3ccc(Cl)c(Cl)c3)n2)cc1	88	–
COc1ccc(CCn2ncc(C(=O)c3ccccc3Cl)n2)cc1	22	–
COc1ccc(CCn2ncc(C(=O)c3ccc(N(C)C)cc3OC)n2)cc1	0	–
COc1ccc(CCn2cc(C(=O)c3ccc(C)c(C)c3)nn2)cc1	–	Activity [5]: inactive
COc1ccc(CCN2C(=O)CSC2c2ccc(C)c(C)c2)cc1 (configuration not stated)	–	pIC50 [5]: 6.86

The next lines start with results.

Activity [1] [%]	Structure (SMILES)	also measured
84	COc1ccc(CCn2ncc(C(=O)c3ccc(OC)cc3)n2)cc1	–
97	COc1ccc(CCn2ncc(C(=O)c3ccc(C(C)C)cc3)n2)cc1	–
86	CCc1ccc(C(=O)c2cnn(CCc3ccc(OC)cc3)n2)cc1	–
85	COc1ccc(CCn2ncc(C(=O)c3ccc(Cl)cc3)n2)cc1	–
